# ChEMBL document CHEMBL5724801, “EUbOPEN Chemogenomics Library - Multiplex” (2024)
# Where “and” joins values, the source holds several entries; their conditions need not be identical. Equal values may be shown once.
# Tested on: HEK-293T
# Assay: Multiplex assay against HEK293T
# Assay type: toxicity, cell-based
# Conditions: human, 12 h, 1 µM, compound concentration 1 uM
# In short: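 Cells were classed with CellPathfinder machine-learning gating, first as Hoechst high-intensity objects or normal cells, then (normal cells) as healthy, pyknosed or fragmented nuclei, and finally (pyknosed cells) as mitotic or apoptotic. Staining of live cells at seeding used Hoechst33342, BioTracker Green Microtubule Cytoskeleton Dye, MitoTracker Red and Annexin V Alexa Fluor 680, with imaging on a CQ1 microscope at 37°C and 5% CO2 after compound addition. Tubulin, mitochondrial-mass and membrane-permeability phenotypes are per cents of healthy-nucleus cells.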
SMILES,Population Apoptotic (%),Population Fragmented Nuclei (%),Population Hoechst High Intensity Objects (%),Population Membrane Permeable-Phenotype (%),Population Mitotic Cells (%),Population Normal (%),Population Pyknosed Nuclei (%),Total Cell Count,Population Healthy Nuclei (%),Population Mitochondria Different-Phenotype (%)
Cc1[nH]nc2ccc(-c3cncc(OCC(N)Cc4c[nH]c5ccccc45)c3)cc12 (stereo not drawn),14.46% and 12.06%,1.15% and 2.53%,0.86% and 0%,1.98% and 0%,85.54% and 87.94%,99.14% and 100%,69.74% and 89.24%,350 and 158,,
Cc1ccc(-c2ccc(F)cc2COc2ccc(CCC(=O)O)cc2)cc1,42% and 33%,6%,9%,,57% and 66%,90%,15%,465 and 324,82% and 77%,36% and 50%
Cn1ncnc1COc1nn2c(-c3cc(F)ccc3F)nnc2cc1C(C)(C)C,8.93% and 7.56%,2.83% and 4.35%,0%,,91.07% and 92.44%,100%,52.83% and 86.23%,318 and 138,,29.79% and 46.15%
O=C1CSC(=O)N1C(CCc1ccncc1)COc1ccc(-c2cccc([N+](=O)[O-])c2)cc1 (stereo not drawn),18.32% and 7.02%,3.08% and 7.35%,0.76% and 0%,2.48% and 0%,81.68% and 92.98%,99.24% and 100%,50.38% and 83.82%,262 and 136,,25.62% and 16.67%

# Same assay, conditions: human, 12 h, 1 µM, compound concentration 1 uM
row,SMILES,Population Tubulin-Different-Phenotype (%)
1,Cc1ccc(-c2ccc(F)cc2COc2ccc(CCC(=O)O)cc2)cc1,18%

# Same assay, conditions: human, 12 h, 10 µM, compound concentration 10 uM
SMILES,Population Apoptotic (%),Population Fragmented Nuclei (%),Population Healthy Nuclei (%),Population Hoechst High Intensity Objects (%),Population Membrane Permeable-Phenotype (%),Population Mitochondria Different-Phenotype (%),Population Mitotic Cells (%),Population Normal (%),Population Pyknosed Nuclei (%),Total Cell Count
Cc1[nH]nc2ccc(-c3cncc(OCC(N)Cc4c[nH]c5ccccc45)c3)cc12 (stereo not drawn),26.81% and 37.12%,0.85% and 0%,5.1% and 3.65%,0.28% and 0%,0%,16.67% and 0%,73.19% and 62.88%,99.72% and 100%,94.05% and 96.35%,354 and 137
Cc1ccc(-c2ccc(F)cc2COc2ccc(CCC(=O)O)cc2)cc1,32% and 42%,10% and 7%,79% and 83%,7% and 6%,,46% and 58%,67% and 57%,92% and 93%,10% and 9%,329 and 396
Cn1ncnc1COc1nn2c(-c3cc(F)ccc3F)nnc2cc1C(C)(C)C,12.9% and 20.39%,0.72% and 5.3%,43.73% and 16.67%,0%,,,87.1% and 79.61%,100%,55.56% and 78.03%,279 and 132
O=C1CSC(=O)N1C(CCc1ccncc1)COc1ccc(-c2cccc([N+](=O)[O-])c2)cc1 (stereo not drawn),45.8% and 41.28%,3.51% and 3.1%,19.88% and 12.4%,0.58% and 0%,0%,32.35% and 18.75%,54.2% and 58.72%,99.42% and 100%,76.61% and 84.5%,172 and 129

# Same assay, conditions: human, 12 h, 10 µM, compound concentration 10 uM
row,SMILES,Population Tubulin-Different-Phenotype (%)
1,Cc1ccc(-c2ccc(F)cc2COc2ccc(CCC(=O)O)cc2)cc1,33% and 15%
2,Cn1ncnc1COc1nn2c(-c3cc(F)ccc3F)nnc2cc1C(C)(C)C,22.95% and 27.27%
3,O=C1CSC(=O)N1C(CCc1ccncc1)COc1ccc(-c2cccc([N+](=O)[O-])c2)cc1 (stereo not drawn),70.59% and 62.5%

# Same assay, conditions: human, 24 h, 1 µM, compound concentration 1 uM
SMILES,Population Apoptotic (%),Population Fragmented Nuclei (%),Population Hoechst High Intensity Objects (%),Population Membrane Permeable-Phenotype (%),Population Mitochondria Different-Phenotype (%),Population Mitotic Cells (%),Population Normal (%),Population Pyknosed Nuclei (%),Total Cell Count,Population Healthy Nuclei (%)
Cc1[nH]nc2ccc(-c3cncc(OCC(N)Cc4c[nH]c5ccccc45)c3)cc12 (stereo not drawn),39.92% and 29.58%,0.63% and 1.97%,0.62% and 0%,1.59% and 0%,34.92% and 28.57%,60.08% and 70.42%,99.38% and 100%,79.56% and 93.42%,320 and 152,
Cc1ccc(-c2ccc(F)cc2COc2ccc(CCC(=O)O)cc2)cc1,,10% and 9%,3% and 7%,,16% and 33%,84% and 47%,96% and 92%,7% and 9%,688 and 445,82% and 80%
Cn1ncnc1COc1nn2c(-c3cc(F)ccc3F)nnc2cc1C(C)(C)C,10.85% and 17.5%,2.35% and 3.27%,0%,,20.12% and 10.71%,89.15% and 82.5%,100%,27.56% and 78.43%,,
O=C1CSC(=O)N1C(CCc1ccncc1)COc1ccc(-c2cccc([N+](=O)[O-])c2)cc1 (stereo not drawn),27.34% and 23.23%,4.44% and 4.69%,0.52% and 0%,0.42% and 0%,35.71% and 17.39%,72.66% and 76.77%,99.48% and 100%,33.42% and 77.34%,,

# Same assay, conditions: human, 24 h, 1 µM, compound concentration 1 uM
row,SMILES,Population Tubulin-Different-Phenotype (%)
1,Cc1ccc(-c2ccc(F)cc2COc2ccc(CCC(=O)O)cc2)cc1,10% and 13%
2,Cn1ncnc1COc1nn2c(-c3cc(F)ccc3F)nnc2cc1C(C)(C)C,23.17% and 10.71%

# Same assay, conditions: human, 24 h, 10 µM, compound concentration 10 uM
SMILES,Population Apoptotic (%),Population Fragmented Nuclei (%),Population Healthy Nuclei (%),Population Hoechst High Intensity Objects (%),Population Membrane Permeable-Phenotype (%),Population Mitochondria Different-Phenotype (%),Population Normal (%),Population Pyknosed Nuclei (%),Population Tubulin-Different-Phenotype (%),Total Cell Count
Cc1[nH]nc2ccc(-c3cncc(OCC(N)Cc4c[nH]c5ccccc45)c3)cc12 (stereo not drawn),80.3% and 96.64%,0.86% and 2.34%,3.15% and 4.69%,0.85% and 0%,0% and 16.67%,72.73% and 33.33%,99.15% and 100%,95.99% and 92.97%,72.73% and 33.33%,352 and 128
Cc1ccc(-c2ccc(F)cc2COc2ccc(CCC(=O)O)cc2)cc1,36% and 51%,11% and 6%,76% and 87%,3%,,30% and 37%,94% and 96%,6%,18% and 13%,397 and 461
Cn1ncnc1COc1nn2c(-c3cc(F)ccc3F)nnc2cc1C(C)(C)C,25.69% and 29.36%,1.85% and 4.23%,,0.52% and 0%,,34.22% and 18.52%,99.48% and 100%,28.76% and 76.76%,50.19% and 33.33%,381 and 142
O=C1CSC(=O)N1C(CCc1ccncc1)COc1ccc(-c2cccc([N+](=O)[O-])c2)cc1 (stereo not drawn),78.62% and 78.15%,2.66% and 5.11%,20.21% and 8.03%,1.05% and 0.72%,0%,81.58% and 63.64%,98.95% and 99.28%,77.13% and 86.86%,100% and 45.45%,190 and 138

# Same assay, conditions: human, 24 h, 10 µM, compound concentration 10 uM
row,SMILES,Population Mitotic Cells (%)
1,Cc1ccc(-c2ccc(F)cc2COc2ccc(CCC(=O)O)cc2)cc1,63% and 48%
2,Cn1ncnc1COc1nn2c(-c3cc(F)ccc3F)nnc2cc1C(C)(C)C,74.31% and 70.64%
3,O=C1CSC(=O)N1C(CCc1ccncc1)COc1ccc(-c2cccc([N+](=O)[O-])c2)cc1 (stereo not drawn),21.38% and 21.85%

# Same assay, conditions: human, 48 h, 1 µM, compound concentration 1 uM
SMILES,Population Apoptotic (%),Population Fragmented Nuclei (%),Population Healthy Nuclei (%),Population Hoechst High Intensity Objects (%),Population Membrane Permeable-Phenotype (%),Population Mitochondria Different-Phenotype (%),Population Mitotic Cells (%),Population Normal (%),Population Pyknosed Nuclei (%),Total Cell Count
Cc1[nH]nc2ccc(-c3cncc(OCC(N)Cc4c[nH]c5ccccc45)c3)cc12 (stereo not drawn),57.46% and 49.23%,2.33% and 1.39%,21.93% and 8.33%,0.33% and 0.69%,0%,86.36% and 58.33%,42.54% and 50.77%,99.67% and 99.31%,75.75% and 90.28%,302 and 145
Cc1ccc(-c2ccc(F)cc2COc2ccc(CCC(=O)O)cc2)cc1,17% and 36%,15% and 14%,79% and 77%,1% and 2%,,7% and 18%,82% and 63%,98% and 97%,5%,1149 and 631
Cn1ncnc1COc1nn2c(-c3cc(F)ccc3F)nnc2cc1C(C)(C)C,9.38% and 21.84%,2.19% and 2.84%,86.12% and 47.73%,0% and 0.56%,,20.57% and 32.14%,90.62% and 78.16%,100% and 99.44%,,
O=C1CSC(=O)N1C(CCc1ccncc1)COc1ccc(-c2cccc([N+](=O)[O-])c2)cc1 (stereo not drawn),14.91% and 17.91%,2.27% and 5.07%,82.51% and 46.38%,0%,2.59% and 1.56%,37.38% and 28.12%,85.09% and 82.09%,100%,,

# Same assay, conditions: human, 48 h, 1 µM, compound concentration 1 uM
row,SMILES,Population Tubulin-Different-Phenotype (%)
1,Cc1ccc(-c2ccc(F)cc2COc2ccc(CCC(=O)O)cc2)cc1,8% and 9%

# Same assay, conditions: human, 48 h, 10 µM, compound concentration 10 uM
SMILES,Population Apoptotic (%),Population Fragmented Nuclei (%),Population Healthy Nuclei (%),Population Hoechst High Intensity Objects (%),Population Membrane Permeable-Phenotype (%),Population Mitochondria Different-Phenotype (%),Population Mitotic Cells (%),Population Normal (%),Population Pyknosed Nuclei (%),Population Tubulin-Different-Phenotype (%)
Cc1[nH]nc2ccc(-c3cncc(OCC(N)Cc4c[nH]c5ccccc45)c3)cc12 (stereo not drawn),80.14% and 100%,0.68% and 1.68%,3.73% and 4.2%,3.91% and 0%,9.09% and 0%,54.55% and 40%,19.86% and 0%,96.09% and 100%,95.59% and 94.12%,45.45% and 40%
Cc1ccc(-c2ccc(F)cc2COc2ccc(CCC(=O)O)cc2)cc1,24% and 31%,12% and 15%,78% and 79%,2% and 4%,,17% and 16%,75% and 68%,97% and 95%,5%,9% and 8%
Cn1ncnc1COc1nn2c(-c3cc(F)ccc3F)nnc2cc1C(C)(C)C,22.83% and 17.39%,1.92%,77.76% and 53.85%,0.32% and 0%,,45.27% and 57.14%,77.17% and 82.61%,99.68% and 100%,20.32% and 44.23%,
O=C1CSC(=O)N1C(CCc1ccncc1)COc1ccc(-c2cccc([N+](=O)[O-])c2)cc1 (stereo not drawn),71.68% and 69.07%,2.88% and 7.56%,,1.89% and 0%,3.37% and 0%,95.51% and 84.62%,28.32% and 30.93%,98.11% and 100%,54.33% and 81.51%,84.27% and 69.23%

# Same assay, conditions: human, 48 h, 10 µM, compound concentration 10 uM
row,SMILES,Total Cell Count
1,Cc1[nH]nc2ccc(-c3cncc(OCC(N)Cc4c[nH]c5ccccc45)c3)cc12 (stereo not drawn),307 and 119
2,Cc1ccc(-c2ccc(F)cc2COc2ccc(CCC(=O)O)cc2)cc1,713 and 702
3,O=C1CSC(=O)N1C(CCc1ccncc1)COc1ccc(-c2cccc([N+](=O)[O-])c2)cc1 (stereo not drawn),212 and 119
